The full list was thinned out, with hits kept by preference.
HCT116 bCat-KO: beta-catenin-lacking colon tumor cell growth suppression | HCT116 beta-catenin knockout viability, CellTiter-Glo, 60 h; active compounds read low | viability, % at 10 µM | actives 1.5% (n = 140,000);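 active = viability at or under a set limit, the compound median less 4 SD, cut at about 6% in these data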;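 note: 0% = Hyamine 1622 control at 20 µM and 100% = untreated cell control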
PTEN del growth: growth suppressors of cells with PTEN tumor suppressor deletion; viability, % at 10 µM; HCT116 PTEN-null viability, CellTiter-Glo, 60 h; active compounds read low; actives 1.2% (n = 140,000);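 active = viability at or below a set limit, 4 SD under the median of all tested compounds, cut at about 3.7% in these data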;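 note: PTEN knockout HCT116 line with beta catenin targeted HCT116 as companion control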
Fibroblast inh: blocks proliferation of human lung fibroblasts; LL 47 human lung fibroblast viability, ATP luminescence; active compounds read low; viability, % at 10 µM; actives 1.1% (n = 85,000);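 active = viability at or below 50% in the single dose screen; inactive = viability above 50%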;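 note: compound exposure lasted 72 h before the ATP readout; 100% = median luminescence of untreated cell-only wells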
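Test system: LL 47 human lung fibroblasts; Quantity: 1,150 cells/well; Buffer or medium: IMEM plus 15% FBS; Dosing: tenfold compound dosing solution, DMSO at 0.1%; Timing: overnight cell rest, 72 h compound treatment at 37 °C; Detection: ATP-based CellTiter-Glo luminescent readout; Read-out basis: viability percentage against median untreated-cell control; Controls: cell-only wells, no compound.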
H69AR inhibit: growth inhibitors of human H69AR lung tumor cells. H69AR lung tumor viability, ATP luminescence, 72 h; active compounds read low. viability, % at 10 µM. actives 6% (n = 85,000). AID 598;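 active = viability at or below 40%; inactive = viability above 40%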;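 note: multidrug resistant small cell line overexpressing MRP-1 efflux transporter; 100% = mean luminescence of untreated control wells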
HUVEC inhibit: inhibitors of human endothelial cell proliferation | HUVEC proliferation, CellTiter-Glo luminescence, 72 h; active compounds read low | viability, % at 10 µM (by protocol) | AID 648 | actives 1.1% (n = 86,000);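 active = viability at or below 30%; inactive = viability above 30%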;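 note: 100% = median luminescence of DMSO-only cell control wells on each plate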
* hit, by the source's call; · = no result shown.

SMILES | HCT116 bCat-KO | PTEN del growth | Fibroblast inh | H69AR inhibit | HUVEC inhibit
CCNC(=S)NNC(=O)c1cc(Br)cs1 | 97.3 | 106.6 | · | · | ·
Cc1cccc(C(=O)N/N=C/c2cc(Br)c(Br)o2)c1 | 80.7 | 56.2 | · | · | ·
NC1=C([N+](=O)[O-])C(c2ccc(F)cc2)C2=C(CCCC2=O)O1 (stereo unspecified) | 100.2 | 101.3 | · | · | ·
O=C(CCc1ccc(Oc2cc([N+](=O)[O-])cc([N+](=O)[O-])c2)cc1)N1CCCCCC1 | 88.9 | 81.4 | · | · | ·
COC(=O)c1cc(Br)c(=O)n(CCc2ccccc2)c1 | 89.6 | 97.7 | 102.0 | 90.7 | 96.8
CCOC(=O)C1(N(CC)CC)Sc2cc(C)ccc2NC1=O (stereo unspecified) | 24.1 | 25.6 | 54.8 | 15.5* | 74.0
O=C(c1ccco1)N1CCN(c2ncnc3scc(-c4ccccc4)c23)CC1 | 86.8 | 74.7 | 112.5 | 39.8* | 99.8
Cc1ccc2sc(NC(=O)CN3C(=O)c4ccccc4C3=O)nc2c1C | 96.8 | 96.8 | · | · | ·
O=C(Nc1ccc2c(c1)OCO2)NC1(C(F)(F)F)Oc2ccccc2O1 | 75.3 | 87.0 | 92.8 | 26.4* | 79.5
O=C(Nc1nc(NC(=O)c2ccco2)n(-c2ccccc2)n1)c1ccccc1 | 7.2 | 10.8 | 34.7* | 1.4* | 93.0
CCc1nnc(NC(=O)c2ccc(S(=O)(=O)N(CC)CC)cc2)s1 | 90.2 | 83.1 | 99.7 | 99.6 | 92.8
CCOC(=O)c1c(CN2CCN(C)CC2)n(C)c2cc(Br)c(OC)cc12 | 82.1 | 77.4 | 71.0 | 7.3* | 33.1
CCn1c2ccccc2c2cc(NC(=O)C3CCN(S(=O)(=O)c4cccs4)CC3)ccc21 | · | · | 92.4 | 21.0* | 39.0
Cc1cc(N)n2ncc(-c3ccccc3)c2n1 | 89.8 | 102.3 | 95.3 | 71.6 | 95.2
N#C/C(=C\c1cccc(NC(=O)c2ccccc2Cl)c1)C(=O)NCCc1ccccc1 | 1.2* | 1.5* | · | · | ·
COc1ccc(-c2cc(C(F)(F)F)n3nc(C(=O)NCc4ccco4)c(Cl)c3n2)cc1 | 4.4* | 8.4 | 70.8 | 36.8* | 52.8
CCCCCCc1cc2cc(C(N)=O)c(=N)oc2cc1O | 84.1 | 58.4 | 101.3 | 2.0* | 68.0
Cc1ccsc1C(=O)N1CC(=O)Nc2ccccc21 | 72.8 | 69.9 | 93.4 | 30.4* | 89.0
COc1ccc(-n2c(SCC(=O)NNC(=O)c3ccc(C)cc3)nnc2-c2ccncc2)cc1 | 93.5 | 106.3 | · | · | ·
CCOC(=O)N1CC=C2C(C#N)=C(N)C(C#N)(C#N)[C@H](c3ccc(OC(C)C)c(OCC)c3)[C@H]2C1 | 88.8 | 80.8 | 90.7 | 36.7* | 79.0
Cc1c(CCC(C)C)c(-n2ccnc2C)n2c(nc3ccccc32)c1C#N | 71.9 | 73.7 | 99.9 | 22.9* | 105.4
CCOC(=O)c1cnc(-n2nc(C)cc2C)nc1NC(C)c1ccccc1 (stereo unspecified) | 2.3* | 3.6* | 16.9* | 2.0* | 40.6
Cn1cnnc1SC(C(=O)Nc1cccc(C(F)(F)F)c1)c1ccccc1 (stereo unspecified) | 92.1 | 85.5 | 95.4 | 100.7 | 93.2
COc1ccccc1Oc1nc2c(c(=O)n(Cc3ccccc3F)c(=O)n2C)n1C | 98.0 | 101.7 | 93.7 | 39.8* | 91.0
CN1CCN(S(=O)(=O)c2ccc(Sc3nnnn3-c3ccccc3)c([N+](=O)[O-])c2)CC1 | 5.4* | 3.2* | · | · | ·
SMILES | HCT116 bCat-KO | PTEN del growth | Fibroblast inh | H69AR inhibit | HUVEC inhibit
COc1ccc(S(=O)(=O)NCCc2nnc3ccc(SCC(=O)Nc4nc(C)cs4)nn23)cc1 | 97.0 | 100.6 | · | · | ·
CCN(CC(=O)NC(c1ccccc1)c1ccccc1)Cc1nc2ccccc2c(=O)[nH]1 | 80.5 | 83.7 | 99.0 | 53.4 | 87.6
CCCCC(=O)Nc1ccc(NC(=S)NC(=O)CCCCl)cc1OC | 91.3 | 93.9 | · | · | ·
Cc1cc(C(=O)N2CCc3ccccc32)n(-c2ccccc2)n1 | 37.9 | 31.4 | 89.0 | 21.9* | 70.8
Nn1c(-c2cccs2)nc2sc3c(c2c1=O)CCCC3 | 63.3 | 50.1 | 84.0 | 31.4* | 68.8
CC1CCCN(C(=O)c2ccc(S(=O)(=O)N3CCC(c4nc5ccccc5s4)CC3)cc2)C1 (stereo unspecified) | · | · | 88.0 | 32.0* | 88.6
Cc1ccc(-c2nn(-c3ccccc3)cc2C=C2C(=O)CC(C)(C)CC2=O)cc1 | 19.5 | 13.1 | · | · | ·
Cn1c(NC(=O)c2ccco2)cc(=O)n(C)c1=O | 105.8 | 111.4 | 96.0 | 23.7* | 98.7
Cc1cc(C)n(-c2nc(NCCC(C)C)c3c4c(sc3n2)COC(C)(C)C4)n1 | 3.6* | 4.3 | 86.0 | 1.6* | 12.9*
CCOc1ccc(NCc2nnc(SCc3ccc(Cl)cc3)n2-c2ccccc2)cc1 | 76.4 | 76.2 | · | · | ·
